In data set [1] the target is T1, Histone acetyltransferase p300 (Homo sapiens, UniProt Q09472). Put plainly: Inhibition of recombinant histone acetyltransferase p300 (unknown origin) using dH3-H4 tetramer and [3H]-acetyl-CoA assessed as acetate incorporation […] by liquid scintillation counting. The settings on record: read-out: IC50.
The target of data set [2] is T1, Histone acetyltransferase p300. Put plainly: Inhibition of recombinant histone acetyltransferase p300 (unknown origin) using dH3-H4 tetramer and [3H]-acetyl-CoA assessed as acetate incorporation after 5 mins by liquid scintillation counting in presence of 1 mM DTT.
Data set [3] is described as follows: Fluorescence quenching in HTS buffer with […] CoA assessed as fluorescence signal reduction at 10 uM after 10 mins. The class given is physicochemical.
Data set [4] deals with Histone acetyltransferase GCN5 (Saccharomyces cerevisiae S288c) (UniProt Q03330). Put plainly: Inhibition of yeast histone acetyltransferase Gcn5-Ada2-Ada3 complex using tetramer and [3H]-acetyl-CoA assessed as acetate incorporation […] by liquid scintillation counting in presence of 1 mM DTT.
A short description of data set [5]: Fluorescence quenching assessed as fluorescence signal reduction at 10 uM after 10 mins. The class given is physicochemical. The gist of the method: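 CPM (20 μM final) and CoA (5 μM final) reacted to completion in assay buffer (stable plateau, usually ~5 min); adduct solution added to wells preplated with compound; shaken 5 min, equilibrated 5 min at room temperature; fluorescence intensity read as percent signal reduction versus DMSO controls. Flagged as quencher at >20% signal reduction at 10 μM final compound.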

Data set [6] has as its target Histone acetyltransferase GCN5 (Saccharomyces cerevisiae S288c, UniProt Q03330). Put plainly: Inhibition of yeast histone acetyltransferase Gcn5-Ada2-Ada3 complex using tetramer and [3H]-acetyl-CoA assessed as acetate incorporation after 30 mins by liquid scintillation counting. The settings on record: read-out: IC50.
Data set [7] concerns the target T2, Histone acetyltransferase RTT109 (Saccharomyces cerevisiae (strain ATCC 204508 / S288c) (Baker's yeast), UniProt Q07794).
T2 sequence (Q07794 whole entry): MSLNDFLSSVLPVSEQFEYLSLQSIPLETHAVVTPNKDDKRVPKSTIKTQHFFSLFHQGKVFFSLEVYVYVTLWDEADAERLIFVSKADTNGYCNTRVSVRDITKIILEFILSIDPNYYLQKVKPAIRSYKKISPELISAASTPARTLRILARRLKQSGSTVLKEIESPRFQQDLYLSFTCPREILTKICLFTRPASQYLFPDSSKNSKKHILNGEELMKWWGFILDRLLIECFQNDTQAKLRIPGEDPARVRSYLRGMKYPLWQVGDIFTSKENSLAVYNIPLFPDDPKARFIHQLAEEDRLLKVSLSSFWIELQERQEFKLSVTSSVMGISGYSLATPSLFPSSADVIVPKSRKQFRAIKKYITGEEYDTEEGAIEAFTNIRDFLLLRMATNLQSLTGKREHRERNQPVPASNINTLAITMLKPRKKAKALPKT
Briefly: Inhibition of Vps75-stimulated recombinant Saccharomyces cerevisiae histone acetyltransferase Rtt109 using Asf1-dH3-H4 as substrate assessed as coenzyme A production after 45 mins by CPM based HTS assay. The settings on record: read-out: IC50. The procedure, abridged: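 Recombinant Rtt109–Vps75 at 50 nM, with Asf1–dH3–H4 as substrate and acetyl-CoA as acetyl donor. Buffer contained freshly prepared 0.01% Triton X-100. The CoA product was detected by fluorescence of its CPM adduct. Plates had Z′ ≥0.5. IC50 came from a four-parameter variable-slope fit.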

Data set [8] is described as follows: Fluorescence quenching in HTS buffer assessed as fluorescence signal reduction at 10 uM after 10 mins. In kind it is physicochemical.
Data set [9] addresses T3, Lupus La protein (Homo sapiens) (UniProt P05455).
T3 sequence (whole entry): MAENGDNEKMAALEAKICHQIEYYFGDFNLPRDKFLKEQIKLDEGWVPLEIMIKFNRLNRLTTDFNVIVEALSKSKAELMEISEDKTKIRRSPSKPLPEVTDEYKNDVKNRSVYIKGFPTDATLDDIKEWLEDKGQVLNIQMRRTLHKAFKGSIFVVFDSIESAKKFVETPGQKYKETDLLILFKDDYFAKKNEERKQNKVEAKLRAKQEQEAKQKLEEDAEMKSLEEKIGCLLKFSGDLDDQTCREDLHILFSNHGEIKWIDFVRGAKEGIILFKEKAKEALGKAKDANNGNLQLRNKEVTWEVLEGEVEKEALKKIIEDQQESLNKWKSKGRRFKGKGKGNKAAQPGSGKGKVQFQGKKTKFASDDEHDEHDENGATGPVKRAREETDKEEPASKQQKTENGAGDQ
Put plainly: Induction of thiol reactivity with La protein (unknown origin) using […] assessed as protein reactivity by ALARM NMR in presence of 20 mM DTT. The procedure, abridged:
(§1)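 ALARM NMR with recombinant La antigen expressed in E. coli Rosetta, 15N-labelled and 13C-labelled at Leu/Ile δ-methyl and Val γ-methyl groups; protein pre-reduced with 20 mM DTT then dialysed DTT-free under N2.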

Data set [10] has as its target T2, Histone acetyltransferase RTT109. Put plainly: Inhibition of Vps75-stimulated recombinant Saccharomyces cerevisiae histone acetyltransferase Rtt109 using [3H]-acetyl-CoA assessed as acetate incorporation after 30 mins by liquid scintillation counting. The settings on record: read-out: IC50.
The target of data set [11] is T4, Histone acetyltransferase RTT109 (Saccharomyces cerevisiae (strain ATCC 204508 / S288c) (Baker's yeast)) (UniProt Q07794).
T4 sequence (whole entry): T2 sequence (Q07794 whole entry)
Put plainly: Inhibition of Vps75-stimulated recombinant Saccharomyces cerevisiae histone acetyltransferase Rtt109 assessed as H3K27 acetylated product at […] after 45 mins by Slot bolt inhibiton assay.

The target in data set [12] is T4, Histone acetyltransferase RTT109 (Saccharomyces cerevisiae (strain ATCC 204508 / S288c) (Baker's yeast)). Put plainly: Inhibition of Vps75-stimulated recombinant Saccharomyces cerevisiae histone acetyltransferase Rtt109 assessed as H3K56 acetylated product at […] after 45 mins by Slot bolt inhibiton assay.
The target is the same in data set [13]. Briefly: Inhibition of Vps75-stimulated recombinant Saccharomyces cerevisiae histone acetyltransferase Rtt109 using [3H]-acetyl-CoA assessed as acetate incorporation […] by liquid scintillation counting in presence of 1 mM DTT.
The nature of data set [14]: Fluorescence quenching in HTS buffer with 20 uM 7-diethylamino-3-(4'-maleimidyl-phenyl)-4-methylcoumarin assessed as fluorescence signal reduction at 10 uM after 10 mins. In kind it is physicochemical.
The target in data set [15] is T3, Lupus La protein (Homo sapiens). Put plainly: Induction of thiol reactivity with La protein (unknown origin) using […] assessed as protein reactivity by ALARM NMR. The gist of the method:
as §1

The nature of data set [16]: Chemical stability of the compound in HTS buffer assessed as GSH adduct formation by UPLC-MS analysis. In kind it is physicochemical. The gist of the method:
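Compound (typically 0.5 mM final) incubated in HTS buffer (pH 8.0) for 5, 15 or 30 min, then reduced glutathione added (2 equiv per 1 equiv compound); aliquots analysed by UPLC–MS (BEH C18 column, ELS and 254 nm traces) 5 min after GSH addition, and the same sample re-analysed 15 min later. HTS-like conditions but 5% DMSO, no detergent.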

Activity calls are given as the source filed them. Unless noted, the calls are words filed in the database; no cut-off is given here.

Broadly, the IC50 is the point on the concentration scale where inhibition reaches its midpoint.

T1 sequence (Q09472 whole entry): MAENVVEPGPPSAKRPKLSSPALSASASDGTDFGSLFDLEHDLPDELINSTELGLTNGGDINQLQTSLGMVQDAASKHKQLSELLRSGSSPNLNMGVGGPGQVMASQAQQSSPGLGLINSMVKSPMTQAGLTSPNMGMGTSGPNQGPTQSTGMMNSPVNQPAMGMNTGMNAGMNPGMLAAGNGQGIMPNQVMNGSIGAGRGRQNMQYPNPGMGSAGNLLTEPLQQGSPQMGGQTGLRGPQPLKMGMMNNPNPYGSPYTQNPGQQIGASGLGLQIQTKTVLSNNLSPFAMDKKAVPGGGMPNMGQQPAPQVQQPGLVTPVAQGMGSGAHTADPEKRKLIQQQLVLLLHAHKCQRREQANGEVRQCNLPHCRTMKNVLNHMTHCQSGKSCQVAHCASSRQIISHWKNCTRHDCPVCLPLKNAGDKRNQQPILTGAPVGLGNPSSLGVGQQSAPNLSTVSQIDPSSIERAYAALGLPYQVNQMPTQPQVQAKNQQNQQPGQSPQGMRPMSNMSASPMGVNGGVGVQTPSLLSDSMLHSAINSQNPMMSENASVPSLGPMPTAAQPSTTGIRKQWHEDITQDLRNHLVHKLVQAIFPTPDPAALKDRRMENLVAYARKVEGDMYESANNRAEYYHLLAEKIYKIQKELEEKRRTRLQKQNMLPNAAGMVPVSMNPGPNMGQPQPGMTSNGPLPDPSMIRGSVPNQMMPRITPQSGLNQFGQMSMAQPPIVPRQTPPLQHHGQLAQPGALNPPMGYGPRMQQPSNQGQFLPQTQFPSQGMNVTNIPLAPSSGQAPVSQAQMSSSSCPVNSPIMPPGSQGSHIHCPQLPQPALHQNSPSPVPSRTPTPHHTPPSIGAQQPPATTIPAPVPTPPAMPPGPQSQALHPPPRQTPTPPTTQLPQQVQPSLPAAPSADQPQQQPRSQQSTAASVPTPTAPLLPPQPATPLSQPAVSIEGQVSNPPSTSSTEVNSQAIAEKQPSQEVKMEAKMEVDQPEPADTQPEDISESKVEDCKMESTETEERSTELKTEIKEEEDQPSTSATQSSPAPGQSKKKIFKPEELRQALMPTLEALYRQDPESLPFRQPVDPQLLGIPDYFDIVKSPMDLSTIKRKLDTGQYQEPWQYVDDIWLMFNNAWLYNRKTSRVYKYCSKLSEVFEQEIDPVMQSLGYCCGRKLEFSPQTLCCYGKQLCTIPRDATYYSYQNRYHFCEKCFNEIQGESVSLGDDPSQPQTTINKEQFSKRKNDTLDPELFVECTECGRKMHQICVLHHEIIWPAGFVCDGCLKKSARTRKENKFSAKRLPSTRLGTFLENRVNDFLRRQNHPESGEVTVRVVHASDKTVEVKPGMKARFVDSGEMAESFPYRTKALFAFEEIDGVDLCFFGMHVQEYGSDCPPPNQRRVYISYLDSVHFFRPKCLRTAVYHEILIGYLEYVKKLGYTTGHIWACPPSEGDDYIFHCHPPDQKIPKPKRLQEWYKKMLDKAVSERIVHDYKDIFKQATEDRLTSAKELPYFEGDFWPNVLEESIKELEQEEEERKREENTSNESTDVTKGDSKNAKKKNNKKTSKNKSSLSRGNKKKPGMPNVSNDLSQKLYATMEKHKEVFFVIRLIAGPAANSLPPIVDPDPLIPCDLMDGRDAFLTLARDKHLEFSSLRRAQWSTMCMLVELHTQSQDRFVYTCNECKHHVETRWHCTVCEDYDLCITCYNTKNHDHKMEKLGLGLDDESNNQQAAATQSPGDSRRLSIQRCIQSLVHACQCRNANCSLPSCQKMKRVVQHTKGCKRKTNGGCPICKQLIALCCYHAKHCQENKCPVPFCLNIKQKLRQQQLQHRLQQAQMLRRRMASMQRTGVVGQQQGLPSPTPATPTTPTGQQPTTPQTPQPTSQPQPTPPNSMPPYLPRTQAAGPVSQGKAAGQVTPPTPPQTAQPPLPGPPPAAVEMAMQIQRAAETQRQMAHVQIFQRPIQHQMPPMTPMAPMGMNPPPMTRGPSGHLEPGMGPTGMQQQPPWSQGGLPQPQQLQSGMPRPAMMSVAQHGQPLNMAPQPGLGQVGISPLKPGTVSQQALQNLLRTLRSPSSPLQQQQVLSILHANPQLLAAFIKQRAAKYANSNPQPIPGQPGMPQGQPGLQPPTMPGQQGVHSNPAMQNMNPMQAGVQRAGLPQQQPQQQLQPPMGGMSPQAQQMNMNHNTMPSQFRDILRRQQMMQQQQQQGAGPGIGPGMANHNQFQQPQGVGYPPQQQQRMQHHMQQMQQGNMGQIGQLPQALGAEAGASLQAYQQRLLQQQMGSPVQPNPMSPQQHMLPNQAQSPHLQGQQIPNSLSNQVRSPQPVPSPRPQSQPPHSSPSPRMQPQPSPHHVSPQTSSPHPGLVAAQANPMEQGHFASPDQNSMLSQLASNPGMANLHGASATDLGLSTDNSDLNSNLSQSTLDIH
Chain of Histone acetyltransferase GCN5 (Saccharomyces cerevisiae S288c) (Q03330 whole entry): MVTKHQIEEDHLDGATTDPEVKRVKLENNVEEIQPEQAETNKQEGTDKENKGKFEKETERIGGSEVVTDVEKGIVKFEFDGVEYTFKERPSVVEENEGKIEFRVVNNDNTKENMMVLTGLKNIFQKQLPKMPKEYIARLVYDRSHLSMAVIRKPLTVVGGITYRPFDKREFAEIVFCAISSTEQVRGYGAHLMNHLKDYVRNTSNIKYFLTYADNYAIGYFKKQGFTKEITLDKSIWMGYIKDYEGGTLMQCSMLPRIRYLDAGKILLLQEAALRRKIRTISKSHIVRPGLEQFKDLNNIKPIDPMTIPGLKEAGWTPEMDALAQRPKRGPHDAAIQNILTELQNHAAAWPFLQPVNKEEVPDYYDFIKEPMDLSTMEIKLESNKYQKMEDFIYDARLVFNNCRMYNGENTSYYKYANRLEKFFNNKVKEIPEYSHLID
Chain of Histone acetyltransferase GCN5 (Q03330 whole entry): as above

In the case of `O=[N+]([O-])c1cc(Br)c2nsnc2c1Sc1ncnc2[nH]cnc12`, the IC50 stood at 2.2 µM in data set [1], 4.6 µM in [6], 2.8 µM in data set [7] and 3.9 µM in [10]. Further, the outcome in [2], in data set [4], in [11], in [12], in [13] and in data set [15] was Active. Moreover, the Activity entry in data set [3], in data set [5], in [8] and in data set [14] was “Not Active” in each case. In addition, the result in data set [9] was inactive. Moreover, the Stability entry in data set [16] is listed as “Unstable”.
